Values after ≈ are worked out from the molar mass of the structure shown. Active and inactive are the calls of the source. No cut-off for these calls is given here.
Experiments:
[1] = system: Escherichia coli; assay: Reduction quinolone resistant mutation in wild type Escherichia coli DM4100 assessed as decrease in recovery of resistant bacterial mutant colonies by agar plate assay; assay type: functional, organism-based
Procedure, shortened: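 Drug added to molten LB agar; 10^4–10^10 CFU of E. coli applied and incubated at 37°C for up to 2 weeks, with cumulative colonies counted daily. Day-1 colonies are taken as the preexisting-mutant baseline. Drug concentration is normalized to MIC99.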

[2] = system: Escherichia coli; assay: Antimicrobial activity against wild type Escherichia coli DM4100 by agar or broth dilution method; assay type: functional
Procedure, shortened: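 K-12 strain grown in LB at 37°C; 10^4–10^5 CFU applied to agar plates or broth with a dilution series of compound; colonies counted after 2 days or turbidity scored after 1 day. MIC99 is the concentration blocking colony formation by 99%, interpolated from log-log plots.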

[3] = system: Escherichia coli; assay: Antimicrobial activity against wild type Escherichia coli DM4100 assessed as bactericidal activity; assay type: functional
Procedure, shortened: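 Liquid-culture killing: E. coli at 5 × 10^6 CFU/ml exposed 20 h to a range of drug concentrations, survivors counted by dilution and plating on drug-free agar incubated overnight at 37°C; MBC taken as concentration lowering survival by 99.9%.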

[4] = system: Escherichia coli; assay: Ratio of MBC to MIC99 in wild type Escherichia coli DM4100; assay type: functional
Procedure, shortened: (§1)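 MBC (99.9% kill after 20 h in liquid at 5 × 10^6 CFU/ml, survivors plated on drug-free agar) divided by MIC99 (99% block of colony formation, agar or broth dilution with 10^4–10^5 CFU, log-log interpolation); efflux-deficient tolC strain for line 4, wild-type DM4100 for line 5.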

[5] = system: Escherichia coli; assay: Ratio of mutant prevention concentration to MIC99 for wild type Escherichia coli DM4100; assay type: functional
Procedure, shortened: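 Population analysis: stationary-phase DM4100 from LB spread on agar plates spanning a broad drug range; colonies counted, passaged on drug-free agar, then retested at the selecting concentration to confirm resistance. MPC is the concentration blocking colony formation from 10^10 CFU, expressed relative to MIC99.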

[6] = system: Escherichia coli; assay: Reduction quinolone resistant mutation in wild type Escherichia coli DM4100 assessed as decrease in recovery of resistant bacterial mutant colonies at 2 times MIC by agar plate assay; assay type: functional, organism-based
[7] = system: Escherichia coli; assay: Reduction quinolone resistant mutation in wild type Escherichia coli DM4100 assessed as decrease in recovery of resistant bacterial mutant colonies at 5 times MIC by agar plate assay; assay type: functional, organism-based
Procedure, shortened: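 Same agar-plate accumulation assay at 5× MIC99 with an inoculum of 10^9 CFU. Drug added to molten LB agar, incubated at 37°C, and cumulative colonies scored at daily intervals. Repeated with inocula of 8 × 10^6 to 10^10 CFU in two replicate experiments.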

[8] = system: Escherichia coli; assay: Antimicrobial activity against wild type Escherichia coli DM4100 assessed as decrease in bacterial survival at 3 times MIC by agar plate method; assay type: functional, organism-based
Procedure, shortened: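 DM4100 (10^4 to 10^8 CFU) spread on quartered agar plates with drug at three times MIC; at various times a quarter excised, washed with LB, cells pelleted (5,000 × g, 5 min), diluted onto drug-free agar at 37°C, colonies counted at 24 and 48 h. Survival relative to untreated input, corrected for resistant mutants scored on 0.02 μg/ml ciprofloxacin agar; two replicate experiments.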

[9] = system: Escherichia coli; assay: Antimicrobial activity against Escherichia coli KD1397 containing tolC::Tn10 gyrA+ mutant by agar or broth dilution method; assay type: functional
Procedure, shortened: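 MIC by agar or broth dilution in LB, 37°C: 10^4–10^5 CFU applied to plates or broth cultures with serial compound concentrations. Colonies counted after 2 days, or turbid growth scored after 1 day. MIC99 is the minimal concentration blocking colony formation by 99%, interpolated from log-log plots.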

[10] = system: Escherichia coli; assay: Antimicrobial activity against Escherichia coli KD1397 containing tolC::Tn10 gyrA+ mutant assessed as bactericidal activity; assay type: functional
Procedure, shortened: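 Liquid-culture lethality: 5 × 10^6 CFU/ml aliquots exposed 20 h to a range of compound concentrations; survivors counted by dilution and plating on drug-free LB agar, overnight at 37°C. MBC taken as the concentration lowering survival by 99.9%.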

[11] = system: Escherichia coli; assay: Ratio of MBC to MIC99 in Escherichia coli KD1397 containing tolC::Tn10 gyrA+ mutant; assay type: functional; procedure, shortened: as §1
[12] = system: Escherichia coli; assay: Ratio of mutant prevention concentration to MIC99 for Escherichia coli KD1397 containing tolC::Tn10 gyrA+ mutant; assay type: functional

Compound	inhibition [1]	MIC99 [2] [µg/mL]	MBC [3] [µg/mL]	Ratio [4]	Ratio [5]	inhibition [6]	inhibition [7]	inhibition [8]	MIC99 [9] [µg/mL]	MBC [10] [µg/mL]	Ratio [11]	Ratio [12]
CCn1cc(C(=O)O)c(=O)c2ccc(C)nc21	Dose-dependent effect											
CCC1CN(c2c(F)cc3c(=O)c(C(=O)O)cn(C4CC4)c3c2OC)CCN1 (configuration not stated)		0.11 (≈ 0.282 µM)	0.33 (≈ 0.847 µM)	3	6	Active	Active	Active				
COc1c(N2CC[C@@H](CN)C2)c(F)cc2c(=O)c(C(=O)O)cn(C3CC3)c12									0.004 (≈ 0.0107 µM)	0.01 (≈ 0.0266 µM)	2.5	8
CCN1CCN(c2c(F)cc3c(=O)c(C(=O)O)cn(C4CC4)c3c2OC)CC1		0.14 (≈ 0.36 µM)	0.27 (≈ 0.693 µM)	1.9	7	Active	Active	Active				
CCN1CCN(c2cc3c(cc2F)c(=O)c(C(=O)O)cn3C2CC2)CC1 [ENROFLOXACIN]		0.022 (≈ 0.0612 µM)	0.07 (≈ 0.195 µM)	3.2	15	Active	Active	Active				
CCC1CN(c2cc3c(cc2F)c(=O)c(C(=O)O)cn3C2CC2)CCN1 (configuration not stated)		0.045 (≈ 0.125 µM)	0.16 (≈ 0.445 µM)	3.5	10	Active	Active	Active				
COc1c(N2CC[C@@H](CN)C2)c(F)cc2c(=O)n(N)c(=O)n(C3CC3)c12									0.5 (≈ 1.38 µM)	1 (≈ 2.75 µM)	2	3
